We go through 7 compounds from PubChem BioAssay.

Test [1] in a line: inhibitors of TNFa-induced NFkB p65 translocation, primary screen, imaging, HUVEC, MLSMR starter and 10KST1 sets (AID 438;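 active = inhibition above 20% together with a positive visual image hit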;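 note: compound added about 3h40 before a 20 min TNFalpha stimulation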;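 for inhibition: signal is the nuclear over cytoplasmic p65 intensity ratio per well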). The conditions noted are these: HUVEC TNFa-induced p65 nuclear translocation; cell count: measured here: nuclei count (cytotoxicity indicator), at 2.08 µM; inhibition: at 2 µM, stronger effect = higher value, 0% TNFa-plus-vehicle, 100% no-TNFa wells.
The nature of test [2]: inhibitors of E-selectin induction by TNFa, primary screen, imaging, HUVEC, immunofluorescence, MLSMR starter and 10KST1 sets (AID 487;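 active = visually confirmed hit in the image check and inhibition above 20%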;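 for inhibition: signal is fraction of cell area covered by stained E-selectin grains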;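 for nuclei count: 100% = median nuclei count of all wells on the same plate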). The conditions noted are these: HUVEC TNFalpha-induced E-selectin immunofluorescence imaging, at 2 µM; inhibition: stronger effect = higher value; nuclei count: measured here: cell number, toxicity.
A short description of test [3]: DUSP6 inhibitors restoring Erk phosphorylation by chemical complementation, primary imaging in DUSP6-transfected HeLa (AID 609;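 active = compounds giving at least 50% inhibition in the cell-based MKP-3 phosphatase rescue imaging test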;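 for inhibition: phospho-Erk level distribution per well compared with pooled transfected vehicle control wells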). The conditions noted are these: HeLa MKP-3 transfected, phospho-Erk imaging KS statistic, at 10 µM, cells stimulated with TPA for 15 min.
Test [4] deals with Dual specificity protein phosphatase 6 (Homo sapiens) (UniProt Q16828). The test is described as above. The note with it: HeLa MKP-3 transfected, phospho-Erk imaging KS statistic; at 10 µM; stronger effect = higher value; cells stimulated with TPA for 15 min.
Test [5] addresses Voltage-gated potassium channel subunit beta-2 (Rattus norvegicus) (UniProt P62483). Briefly: KvBeta enzyme negative modulators, primary screen, biochemical, NADPH fluorescence (AID 622;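 active = fluorescence slope higher than the sample average by over 3 SD, cut at about -0.22 in these data, passing the limit was not always enough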;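 note: slope of raw intensity against log time taken from 70 to 1610 s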). The note with it: recombinant KvBeta, 4-cyanobenzaldehyde reduction, at 10 µM, stronger effect = higher value.
Test [6] has the same target. The test is described as follows: KvBeta positive modulators, primary screen, biochemical, NADPH fluorescence (AID 623).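 Note: fluorescence intensity change per second fitted from 20 to 320 s.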 The note with it: Recombinant KvBeta, NADPH fluorescence decrease slope, 10 min; at 10 µM; stronger effect = lower value.
The target in test [7] is Alpha-2C adrenergic receptor (Homo sapiens) (UniProt P18825). The test is described as follows: modulators of alpha2C/GIRK thallium flux, primary screen, cell-based, HEK293 alpha2C/GIRK1/2 (AID 624;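 active = fluorescence slope after compound addition differing from the mean of all screened samples at 99.7% confidence, in either direction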;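 note: slope of fluorescence ratio to pre-addition baseline per second over 15 to 24 s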). The note with it: thallium flux BTC fluorescence, at 10 µM, actives lie on both sides.
Test [8] in a line: inhibitors of larval lipid processing in zebrafish, primary screen, whole organism, PED6 fluorescence, gall bladder and intestine (AID 686;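 active = a full or partial loss of lipid-probe fluorescence in the fish gall bladder, intestine or both, judged by eye; inactive = no fluorescence loss, or compound toxic to the fish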;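 note: larvae 5 to 7 days old with five fish per well; signal comes from phospholipase A2 cleavage of quenched PED6 carried via bile; overnight exposure to compound and PED6 before scoring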). The conditions noted are these: Zebrafish larvae PED6 lipid processing, fluorescence scoring; screened at 20 µM (by protocol). Put shortly:
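system = live zebrafish larvae aged 5-7 days, whole organism | probe or stimulus = ingested quenched lipid PED6 at 100 nM | doses = 20 µM single dose | timing = overnight exposure | detection = fluorescence microscopy with visual scoring of gall bladder and intestine | read-out = visual per-well fluorescence inhibition score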

Test [9] in a line: inhibitors of Chlamydomonas gravitaxis, primary screen, whole organism, Chlamydomonas reinhardtii, WT vs cilia-less mutant, absorbance, 96-well (AID 463189;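 active = inhibition at or above 50% relative to wild type and mutant plate controls; inactive = inhibition below 50%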;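 note: 0% = wild type cc124 cells in DMSO and 100% = ciliumless bld1 mutant cells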). The conditions noted are these: OD600 absorbance, 2 days, at 10 µM, stronger effect = higher value.
The mark [10] stands for this setting: measured here: cell density z-score.
Where [11] appears, read: measured here: nuclear c-Myc green intensity z-score.
Setting [12] is: measured here: nuclear pErk red intensity z-score, stronger effect = higher value.

Calls of active or inactive are those of the source.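 Rule for the calls, unless noted: active = NADPH fluorescence slope more negative than the mean of all samples by about 3 SD, 99.7% confidence; inactive = the rest.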

Chain of Voltage-gated potassium channel subunit beta-2 (Rattus norvegicus) (P62483 whole entry, looked up): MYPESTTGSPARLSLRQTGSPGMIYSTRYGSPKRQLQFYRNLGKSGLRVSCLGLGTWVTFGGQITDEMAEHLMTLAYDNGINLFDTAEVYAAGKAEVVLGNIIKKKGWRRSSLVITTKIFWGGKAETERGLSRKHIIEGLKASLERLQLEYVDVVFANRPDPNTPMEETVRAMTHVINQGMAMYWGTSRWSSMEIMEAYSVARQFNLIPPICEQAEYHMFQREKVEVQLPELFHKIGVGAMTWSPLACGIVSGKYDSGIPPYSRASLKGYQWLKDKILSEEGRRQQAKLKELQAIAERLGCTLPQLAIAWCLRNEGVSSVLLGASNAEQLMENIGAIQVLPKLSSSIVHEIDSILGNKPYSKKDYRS
Chain of Dual specificity protein phosphatase 6 (Homo sapiens) (Q16828 whole entry, looked up): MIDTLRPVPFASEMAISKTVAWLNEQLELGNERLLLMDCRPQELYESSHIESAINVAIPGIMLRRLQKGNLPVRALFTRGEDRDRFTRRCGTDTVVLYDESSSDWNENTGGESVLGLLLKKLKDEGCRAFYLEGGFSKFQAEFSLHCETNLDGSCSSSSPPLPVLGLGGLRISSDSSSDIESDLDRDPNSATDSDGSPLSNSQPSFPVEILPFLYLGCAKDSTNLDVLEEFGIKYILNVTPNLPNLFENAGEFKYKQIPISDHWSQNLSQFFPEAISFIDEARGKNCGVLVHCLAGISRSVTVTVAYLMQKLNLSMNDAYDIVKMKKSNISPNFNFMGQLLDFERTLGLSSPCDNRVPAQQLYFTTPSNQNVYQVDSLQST
Chain of Alpha-2C adrenergic receptor (Homo sapiens) (P18825 whole entry, looked up): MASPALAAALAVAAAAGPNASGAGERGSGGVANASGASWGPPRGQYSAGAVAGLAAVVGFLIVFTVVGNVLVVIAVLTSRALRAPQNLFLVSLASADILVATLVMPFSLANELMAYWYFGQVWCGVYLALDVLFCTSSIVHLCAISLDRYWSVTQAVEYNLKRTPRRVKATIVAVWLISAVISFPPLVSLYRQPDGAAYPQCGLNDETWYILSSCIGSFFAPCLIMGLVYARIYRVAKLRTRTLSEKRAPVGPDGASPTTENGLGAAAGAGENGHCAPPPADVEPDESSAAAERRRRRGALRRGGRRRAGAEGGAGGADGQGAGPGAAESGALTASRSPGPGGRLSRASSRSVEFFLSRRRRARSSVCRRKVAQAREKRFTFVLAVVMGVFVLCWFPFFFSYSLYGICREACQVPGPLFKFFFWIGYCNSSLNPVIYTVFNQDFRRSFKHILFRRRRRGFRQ

The term inhibition denotes the relative decrease from the control value, in per cent. As for `CCOC(=O)C(NC=O)(NC(C)(C)C)C(=O)OCC`, the cell count in test [1] came to 520. Moreover, the inhibition in test [1] is -16.1% (inactive); in test [2], -227% (inactive); in test [4], -8.95% (inactive); in test [9], -1.22% (inactive). Moreover, the nuclei count in [2] was found to be 188%. Besides, the z-score is -0.692 in test [3] (setting [10]), 0.27 in test [3] (setting [11]) and 0.909 in test [3] (setting [12]). Moreover, the fluorescence slope in test [5] is -0.493 (inactive). Also, in test [6], the NADPH fluorescence slope was -5.5e-05 (inactive). Also, the slope in test [7] was 0.00503 (inactive). Further, the compound was classed as inactive in [8].

Take `Clc1ccc2[nH]c3c(NCCN4CCOCC4)ncnc3c2c1`: the cell count in test [1] is 504. Also, the inhibition in [1] is -25% (inactive); in test [2], -70% (inactive); in test [4] it was -2.47% (inactive); in [9], 2.54% (inactive). Moreover, the nuclei count in test [2] was 154%. Moreover, the z-score in [3] (setting [10]) was -1.3; in [3] (setting [11]) it was 0.291; in test [3] (setting [12]), 1.3. Besides, the fluorescence slope in [5] is -0.503 (inactive). In addition, in test [6], the NADPH fluorescence slope was -3.9e-05 (inactive). The slope in [7] was 0.00429 (inactive). The result in test [8] was inactive.

With `Fc1ccc2[nH]c3c(N4CCN(c5ccccc5)CC4)ncnc3c2c1`, in test [1], the cell count is 424. Further, the inhibition was 5.2% (inactive) in test [1], -109% (inactive) in test [2], 6.04% (inactive) in test [4] and -1.66% (inactive) in [9]. Further, the nuclei count in test [2] turned out to be 93.6%. In addition, the z-score is -1.72 in test [3] (setting [10]), -0.345 in [3] (setting [11]) and 0.928 in test [3] (setting [12]). Besides, in [5], the fluorescence slope was -0.334 (inactive). Besides, the NADPH fluorescence slope in [6] was 6.6e-06 (inactive). Further, in test [7], the slope is 0.005 (inactive). In test [8], the compound was called inactive.

Turning to `Oc1ccc(Br)cc1CNn1cnnc1`, in [1], the cell count stood at 501. Further, the inhibition in [1] is -5.8% (inactive); in test [2] it was -3.9% (inactive); in test [4], -1.75% (inactive); in test [9], 16.1% (inactive). In addition, the nuclei count in [2] came to 122%. For the same compound, the z-score in test [3] (setting [10]) was -0.232; in test [3] (setting [11]) it was 1.89; in test [3] (setting [12]) it was 1.27. Moreover, the fluorescence slope in test [5] is -0.454 (inactive). Also, the NADPH fluorescence slope in test [6] was -2.5e-06 (inactive). The slope in test [7] was 0.0058 (inactive). Moreover, the call in test [8] was inactive.

On to `C=CCc1cccc(/C=N/c2ncn[nH]2)c1O`, for which the cell count in test [1] was found to be 470. The inhibition in test [1] was -9% (inactive); in test [2], -90.5% (inactive); in test [4], 11.9% (inactive); in test [9] it was -13.3% (inactive). This compound also displayed a nuclei count in test [2] of 148%. Also, the z-score was -0.648 in [3] (setting [10]), 0.659 in test [3] (setting [11]) and -0.784 in [3] (setting [12]). Further, the fluorescence slope in test [5] is -0.491 (inactive). Moreover, the NADPH fluorescence slope in test [6] is -0.000107 (inactive). Further, in [7], the slope was 0.00453 (inactive). Also, the outcome in test [8] was inactive.

`OCCN(CCO)c1ncnc2c1sc1nc(N3CCOCC3)c3c(c12)CCCC3`: in test [1], the cell count came out at 597. The inhibition in test [1] was -26.4% (inactive); in [2], -62.2% (inactive); in test [4], 7.73% (inactive); in [9], -3.05% (inactive). In test [2], this compound showed a nuclei count of 167%. In addition, the z-score in [3] (setting [10]) was 0.421; in [3] (setting [11]) it was -0.458; in [3] (setting [12]), -0.129. For the same compound, the fluorescence slope in test [5] was -0.275 (inactive). Further, the NADPH fluorescence slope in test [6] was 1.3e-05 (inactive). Also, the slope in [7] is 0.00534 (inactive). Further, the call in [8] was inactive.

Turning to `CCCCNC(=O)c1cc2n(n1)C(C(F)(F)F)CC(c1ccccc1)N2` (stereo unspecified), in [1], the cell count stood at 519. The inhibition in test [1] was -6.4% (inactive); in test [2] it was -41.1% (inactive); in test [4], 1.75% (inactive); in test [9], -3.15% (inactive). Moreover, in test [2], the nuclei count is 107%. Further, the z-score was -0.754 in test [3] (setting [10]), -0.242 in test [3] (setting [11]) and 0.464 in [3] (setting [12]). In addition, the fluorescence slope in test [5] was -0.529 (inactive). Also, in [6], the NADPH fluorescence slope is -5.9e-05 (inactive). For the same compound, the slope in [7] is 0.00405 (inactive). Also, the compound was classed as inactive in test [8].
